Experimental data collected from several papers.
Compare with care: the assays were run in different laboratories.

CC[C@H](C)[C@H](NC(=O)[C@H](CO)NC(=O)[C@@H](N)CCCCN)C(=O)N[C@H](C(=O)N[C@@H](CC(N)=O)C(=O)N[C@@H](Cc1ccccc1)C(=O)N[C@@H](CCC(=O)O)C(=O)N[C@@H](CCCCN)C(=O)N[C@@H](CC(C)C)C(=O)O)[C@@H](C)CC
Km (Endoplasmic reticulum aminopeptidase 2 (ERAP2, Homo sapiens, UniProt Q6P179); enzyme activity; substrate; mass spectrometry): 12.3 µM

COc1ncccc1-c1cnn2ccc(N3CCN(C(=O)OC(C)C)CC3)nc12
remaining binding (Ribosomal protein S6 kinase alpha-2, C-terminal kinase domain (RPS6KA2, Homo sapiens, UniProt Q15349); binding; competition with immobilised ligand; 1 µM): 83%

Cc1nn(C)cc1-c1nc2c(N3CCN(Cc4ccc(Cl)cc4)CC3)c(Cl)cnc2[nH]1
remaining binding (Serine/threonine-protein kinase Nek5 (NEK5, Homo sapiens, UniProt Q6P3R8); binding; competition with immobilised ligand; 1 µM): 23%

CCN(CC)CCCC[C@H](NC(=O)[C@H](CC(C)C)NC(=O)[C@H](C)NC(=O)[C@H](Cc1ccccc1)NC(=O)c1ccc(C(C)(C)C)cc1)C(=O)N[C@@H](CO)C(=O)OC
ΔTm (SWI/SNF-related matrix-associated actin-dependent regulator of chromatin subfamily A member 2 (SMARCA2, Homo sapiens, UniProt P51531); thermal stability; DSF; 25 µM): 0.14 °C

CCN1CCN(Cc2ccc(C(=O)Nc3ccc(C)c(Oc4ccc5c(c4)CC(=O)N5)c3)cc2C(F)(F)F)CC1
remaining binding (Serine/threonine-protein kinase PRP4 homolog (PRPF4B, Homo sapiens, UniProt Q13523); binding; competition with immobilised ligand; 1 µM): 100%

Cn1cc(-c2cc(F)cc(N3CCn4c(cc5c4CCCC5)C3=O)c2CO)cc(Nc2ccc(N3CCN(C4COC4)CC3)cn2)c1=O
inhibition (Muscle, skeletal receptor tyrosine-protein kinase (MUSK, Homo sapiens, UniProt O15146); enzyme activity; inhibitor; 0.1 µM): 17%

Nc1cccc(-c2nsc(=O)o2)c1
kinact/KI (Proteasome Macropain subunit MB1 (PSMB5, Homo sapiens, UniProt P28074); enzyme activity; inhibitor): 7.2 M⁻¹ s⁻¹

Nc1ncc(-c2nc(N3CCOCC3)nc(N3CCOCC3)n2)c(C(F)F)n1
remaining binding (SRSF protein kinase 3 (SRPK3, Homo sapiens, UniProt Q9UPE1); binding; competition with immobilised ligand; 10 µM): 77%

Cn1cc(-c2cccc(N3CCc4c(sc5c4CC(C)(C)C5)C3=O)c2CO)cc(Nc2ccncn2)c1=O
inhibition (Serine/threonine-protein kinase mTOR (MTOR, Homo sapiens, UniProt P42345); enzyme activity; inhibitor; 1 µM): -4%

COc1ccc(S(=O)(=O)N2CCCCC2)cc1C
inhibition (Vasopressin V2 receptor (AVPR2, Homo sapiens, UniProt P30518); ligand displacement; radioligand; 10 µM): < 30%

C#Cc1n[nH]c2c(-c3cn(C(C)c4ccccn4)c(=O)[nH]c3=O)cc(F)cc12 (stereo not drawn)
inhibition (Proto-oncogene tyrosine-protein kinase ROS (ROS1, Homo sapiens, UniProt P08922); enzyme activity; inhibitor; 1 µM): 1.4%

O=C(Nc1cccnn1)N1CCN([C@@H]2CCOc3cc(C(F)(F)F)ccc32)CC1
inhibition (Neuropeptide Y receptor type 1 (NPY1R, Homo sapiens, UniProt P25929); cell-free assay; 20 µM): -5%
